Experimental data from PubChem BioAssay AID624466 (The Scripps Research Institute Molecular Screening Center, 2012).
About 5,400 (1.5%) of roughly 360,000 compounds were called active. The full list was thinned out, with actives kept by preference. Unmarked numbers belong to inactive results.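 Rule for the calls: active = inhibition above a per-plate cutoff, the mean inhibition of test compounds on that plate plus 3 SD (cut at about 49% in these data); inactive = the rest.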

Target: Trace amine-associated receptor 1 (Homo sapiens) (UniProt Q96RJ0)
Assay: blockers of beta-PEA-driven TAAR1 calcium signal – Fluo-8 calcium fluorescence, CHO RD-HGA16 cells, primary screen (AID 624466);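 note: 0% = DMSO plus EC80 beta-PEA response and 100% = DMSO alone without agonist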
Settings: CHO RD-HGA16 TAAR1, Fluo-8 calcium fluorescence, antagonist; at 3 µM; active compounds read high
How it was run: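 System: CHO RD-HGA16 cells bearing hTAAR1. Reagent: EC80 β-phenethylamine stimulus. Schedule: seeding 17-24 h prior, 75-min 37 °C, 30-min RT dye loading. Signal: Fluo-8 intracellular calcium dye fluorescence, real-time kinetic reads. Read-out: % inhibition from peak post-agonist over basal fluorescence ratio. Benchmarks: vehicle wells and EC80 agonist wells. Replicates: n of 1.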

Trace amine-associated receptor 1 (Homo sapiens), sequence (Q96RJ0 whole entry, looked up): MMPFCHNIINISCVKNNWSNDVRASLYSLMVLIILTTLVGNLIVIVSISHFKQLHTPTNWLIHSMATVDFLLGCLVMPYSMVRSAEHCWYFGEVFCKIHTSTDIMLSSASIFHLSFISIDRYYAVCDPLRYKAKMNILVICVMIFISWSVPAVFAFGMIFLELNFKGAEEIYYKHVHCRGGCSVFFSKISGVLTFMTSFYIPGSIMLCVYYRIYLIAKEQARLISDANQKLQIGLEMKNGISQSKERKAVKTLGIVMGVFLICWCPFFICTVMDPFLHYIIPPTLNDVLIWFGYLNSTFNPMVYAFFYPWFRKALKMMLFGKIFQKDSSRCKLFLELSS

SMILES | inhibition
CC(C)C[C@@H]1Cc2[nH][nH]c(=O)c2[C@H](CCc2ccccc2)O1 | -21.2%
Nc1[nH]c(C(=O)c2ccccc2)c(-c2ccncc2)c1C(=O)NCc1cccc2ccccc12 | 36.1%
COc1ccc(Cl)cc1NC(=O)CN(C)C(=O)c1cn(-c2ccccc2)nc1-c1cccs1 | 12.7%
O=c1oc2ccccc2c(=O)c2ccccc12 | 3.02%
COc1ccc2sc(-c3ccc(S(C)(=O)=O)cc3)c(C#Cc3cncn3C)c2c1 | 47.9%
COc1cc(NC(=O)C2=CC(c3ccc(C)cc3)=NS(=O)(=O)N2C)cc(OC)c1OC | -7.77%
Cc1nc2ccccc2n1CC(=O)N/N=C/c1cccs1 | 56.9% (active)
O=S(=O)(NCC1CCCO1)c1cnc(Cl)c(Cl)c1 (stereo not drawn) | 12.4%
Cc1cccc2[nH]c(CN(C)C(=O)C3CCC(=O)N(CCc4ccccc4)C3)nc12 (stereo not drawn) | -20.8%
CSCCC(NC(=O)COc1ccccc1)C(=O)OCCOc1ccc(Br)cc1 (stereo not drawn) | 55.7% (active)
CNC(=O)C1CC(=O)N(Cc2ccc3c(c2)OCO3)C(=Nc2ccc(F)cc2)S1 (stereo not drawn) | 11.3%
O=C(COC(=O)c1ccc(O)cc1O)NC(=O)c1ccccc1 | -0.49%
CC(C)(CCl)C(=O)Nc1ccc(Sc2ccc(F)cc2)cc1 | 57.9% (active)
CCC(=O)c1ccc(OCC(O)CN2CCN(c3cccc(C(F)(F)F)c3)CC2)cc1 (stereo not drawn) | 19.9%
CCCNC(=O)C1(C)CCCN(Cc2c(C)nn(-c3ccccc3)c2C)C1 (stereo not drawn) | 5.37%
COc1cccc(/C=C(/CC(=O)Nc2ccc(N3CCOCC3)cc2)c2nc3ccccc3s2)c1 | -10.9%
O=C(C(=O)N1CCC(CNS(=O)(=O)Cc2ccccc2)CC1)c1cc2ccccc2o1 | -11.1%
Cc1ccc([C@@H]2CC=C(C(=O)O)[C@H](c3cccc(Cl)c3)N2S(=O)(=O)c2ccc(C)cc2)cc1 | 29.7%
C[C@H](NC(=O)c1nc[nH]c1C(=O)NCC(=O)OC(C)(C)C)C(=O)OCc1ccccc1 | 60.9% (active)
Cn1c(C(=O)NCCN2CCc3ccccc3C2)cc2c(=O)[nH]c3ccccc3c21 | 4.74%
CCCCCCCCN1C(=O)[C@@H](CC(=O)NCCCC)C[C@@]2(C(=O)OC)C1=C[C@H](C(C)(C)C)O[C@@H]2C | -28.5%
COc1ccc(CCn2c(NN=C3CCCC3)nc3c2c(=O)[nH]c(=O)n3C)cc1 | -23.8%

SMILES | inhibition
CC1CN(S(=O)(=O)c2ccc(C(=O)Nc3sccc3C(N)=O)cc2)CC(C)O1 (stereo not drawn) | 9.54%
Cc1ccc(NC(=O)COc2coc(CN3CCc4ccccc4C3)cc2=O)cc1Cl | -6.95%
COc1ccc(-c2cc(C(=O)N(C)Cc3ccccc3)c3ccccc3n2)cc1 | 62.6% (active)
O=C(C1CCCN(S(=O)(=O)c2ccccc2)C1)N1CCN(c2ccc(F)cc2)CC1 (stereo not drawn) | -6.96%
CN1C(=O)C2CC(O)C(SC3CC4C(=O)N(C)C(=O)C4CC3O)CC2C1=O (stereo not drawn) | 2.98%
COc1ccc(S(=O)(=O)N(CC(=O)N/N=C/c2ccc(C(=O)O)cc2)Cc2ccccc2)cc1OC | -28.3%
CN1CCN(C(=O)c2ccc(NS(=O)(=O)c3ccccc3)cc2)CC1 | -8.92%
COc1ccc(C(C(=O)NCc2ccccc2)n2c(=O)c(-c3ccccc3)nc3ccccc32)cc1 (stereo not drawn) | -24.7%
CCN1CCN(CCNC(=O)c2ccc(/C=C3/Sc4ccccc4N(Cc4cccc(C)c4)C3=O)cc2)CC1 | 61.5% (active)
C=CCC[C@@H](Cc1ccc(F)cc1)C(=O)OC[C@@H](C)NC(=O)[C@H](CC=C)CC(=O)N(CCO)Cc1ccccc1 | 46.1%
CC(C)C1Cc2[nH][nH]c(=O)c2C(c2ccc(Cl)cc2)O1 (stereo not drawn) | -21.6%
CCOc1ccc(-n2cnc3c(=O)[nH]c(N)nc32)cc1 | 0.45%
O=C(/C=C(O)/C=C/c1ccc(O)cc1)/C=C/c1ccc(O)cc1 | 68.2% (active)
c1ccc(CSc2ncnc3c2sc2nc(N4CCOCC4)c4c(c23)CCCC4)cc1 | -16.6%
Cc1noc(C)c1S(=O)(=O)N(CC(=O)NCc1ccc(Cl)cc1)c1ccc2c(c1)OCO2 | -0.54%
Cc1ccccc1NC(=S)NC(=O)Cc1ccc(Cl)cc1 | 91.6% (active)
C=CCN1C(=O)C2(OCCCO2)c2cccc(Cl)c21 | 3.13%
CC(=O)C1=CCC(c2ccccc2)N(S(=O)(=O)c2ccc(C)cc2)C1 (stereo not drawn) | -17.1%
CC(=O)Nc1cccc(OCC(=O)/C=C2\N(C)c3ccccc3C2(C)C)c1 | 32.4%
Cc1ccc(CNC(=O)c2cc(-c3ccccc3C)n(CC3CC(c4cccc([N+](=O)[O-])c4)=NO3)n2)cc1 (stereo not drawn) | 7.96%
O=C(Nc1nnc(SCc2c(Cl)cccc2Cl)s1)c1cccc([N+](=O)[O-])c1 | -16.3%
